In brackets after ≈: the same amount, converted by molar mass. Activity calls are given as the source filed them. The rule behind the calls is not given here.
Experiments:
[1] = test system: Tetranychus urticae; test: Insecticidal activity against female Tetranychus urticae (two-spotted spider mite) infested cotton leaf disks followed by 2.5 ppm compound spraying after oviposit assessed as insect mortality measured after 6 days post compound application under green house conditions; assay type: functional; details: foliar, 144 h
[2] = test system: Heliothis virescens; test: Insecticidal activity against Heliothis virescens (tobacco budworm) second-instar larvae infested on compound pre-treated cotton cotyledon disk assessed as insect mortality measured 5 days post compound treatment under green house conditions; assay type: functional; details: for LC50: Heliothis virescens
In short: (§1)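 Leaf disks treated, air-dried and placed singly in cups. Cotton cotyledon disks each get one second-instar tobacco budworm larva; cabbage leaf disks each get one second-instar cabbage looper larva. Cups are capped and held in a growth chamber at 25 °C, 50-55% RH, 14 h light/10 h dark for 5 days.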

[3] = test system: Spodoptera exigua; test: Insecticidal activity against Spodoptera exigua second-instar larvae feeded on 400 ppm compound treated lepidopteran diet assessed as insect mortality measured 5 days post compound treatment under green house conditions; assay type: functional; details: at 400 ppm
[4] = test system: Trichoplusia ni
[5] = test system: Aphis gossypii; test: Insecticidal activity against Aphis gossypii (cotton aphid) infested one week old Crookneck squash plants assessed as insect mortality at 5 ppm measured after 3 days post compound application under green house conditions; assay type: functional; details: 72 h
[6] = test system: Heliothis virescens; test: Insecticidal activity against Heliothis virescens (tobacco budworm) second-instar larvae infested on 400 ppm compound pre-treated cotton cotyledon disk assessed as insect mortality measured 5 days post compound treatment under green house conditions; assay type: functional
[7] = test system: Myzus persicae; test: Insecticidal activity against Myzus persicae (green peach aphid) assessed as insect mortality at 50 ppm; assay type: functional
[8] = test system: Bemisia tabaci
[9] = test system: Trichoplusia ni; test: Insecticidal activity against Trichoplusia ni (cabbage looper) second-instar larvae infested on compound pre-treated cabbage leaf disk assessed as insect mortality measured 5 days post compound treatment under green house conditions; assay type: functional; details: for LC50: Trichoplusia ni, foliar; in short: as §1
[10] = test system: Spodoptera exigua; test: Insecticidal activity against Spodoptera exigua second-instar larvae feeded on compound treated lepidopteran diet assessed as insect mortality measured 5 days post compound treatment under green house conditions; assay type: functional; details: for LC50: Spodoptera exigua, 120 h
[11] = test system: Aphis gossypii; test: Insecticidal activity against Aphis gossypii (cotton aphid) infested one week old Crookneck squash plants assessed as insect mortality at 50 ppm measured after 3 days post compound application under green house conditions; assay type: functional; details: 72 h
[12] = test system: Heliothis virescens; test: Insecticidal activity against Heliothis virescens (tobacco budworm) second-instar larvae infested on 25 ppm compound pre-treated cotton cotyledon disk assessed as insect mortality measured 5 days post compound treatment under green house conditions; assay type: functional; in short: as §1
[13] = test system: Aphis gossypii; test: Insecticidal activity against Aphis gossypii (cotton aphid) infested one week old Crookneck squash plants assessed as insect mortality measured after 3 days post compound application under green house conditions; assay type: functional; details: for LC50: Aphis gossypii, 72 h
[14] = test system: Trichoplusia ni; test: Insecticidal activity against Trichoplusia ni (cabbage looper) second-instar larvae infested on 400 ppm compound pre-treated cabbage leaf disk assessed as insect mortality measured 5 days post compound treatment under green house conditions; assay type: functional; details: at 400 ppm
[15] = test system: Trichoplusia ni; test: Insecticidal activity against Trichoplusia ni (cabbage looper) second-instar larvae infested on 25 ppm compound pre-treated cabbage leaf disk assessed as insect mortality measured 5 days post compound treatment under green house conditions; assay type: functional; in short: as §1
[16] = test system: Spodoptera exigua; test: Insecticidal activity against Spodoptera exigua second-instar larvae feeded on 25 ppm compound treated lepidopteran diet assessed as insect mortality measured 5 days post compound treatment under green house conditions; assay type: functional
[17] = test system: Aphis gossypii
[18] = test system: Tetranychus urticae; test: Insecticidal activity against female Tetranychus urticae (two-spotted spider mite) infested cotton leaf disks followed compound spraying after oviposit assessed as insect mortality measured after 6 days post compound application under green house conditions; assay type: functional; details: for LC50: Tetranychus urticae, foliar, 144 h
[19] = test system: Bemisia tabaci; test: Insecticidal activity against Bemisia tabaci (sweet potato whitefly) second-instar larvae infested five weeks old cotton plants followed by compound 250 ppm compound spraying after insect oviposit assessed as insect mortality measured 13 days post compound treatment under green house conditions; assay type: functional

Compound | mortality at 2.5 ppm [1] [%] | LC50 [2] [µg/mL] | mortality [3] [%] | mortality [4] | mortality at 5 ppm [5] [%] | mortality [6] [%] | LC50 [7] [µg/mL] | mortality [8] | LC50 [9] [µg/mL] | LC50 [10] [µg/mL] | mortality at 50 ppm [11] [%] | mortality [12] [%] | LC50 [13] [µg/mL] | mortality [14] [%] | mortality [15] [%] | mortality [16] [%] | LC50 [18] [µg/mL] | mortality [19] [%] | further results
Cc1cc(-c2cccc(OC(F)(F)C(F)Cl)c2)sc1-c1nc(-c2c(F)cccc2Cl)nn1C (configuration not stated) | 90 | 4.38 (≈ 8.48 µM) | 60 | inactive | 91 | 90 | 75 (≈ 145 µM) | inactive | < 1.6 | 23.1 (≈ 44.7 µM) | 90 | – | – | – | – | – | – | – | LC90 [2]: 151 ppm
Cc1cc(-c2ccc(Cl)cc2F)sc1-c1nc(-c2c(F)cccc2Cl)nn1C | 90 | – | 70 | – | – | 90 | 91 (≈ 209 µM) | inactive | – | – | < 50 | 20 | 4.93 (≈ 11.3 µM) | 90 | 40 | 0 | – | – | –
Cc1cc(-c2ccc(F)c(Cl)c2)sc1-c1nc(-c2c(F)cccc2Cl)nn1C | 60 | – | 80 | – | – | 90 | 55 (≈ 126 µM) | inactive | – | – | – | 0 | 9.28 (≈ 21.3 µM) | 90 | 60 | 0 | – | – | mortality [17]: inactive
Cc1cc(-c2ccc(OC(F)(F)F)cc2)sc1-c1nc(-c2c(F)cccc2Cl)nn1C | 90 | 225 (≈ 481 µM) | 90 | – | – | 80 | 13.7 (≈ 29.3 µM) | inactive | < 1.6 | < 1.6 | 60 | – | 0.5 (≈ 1.07 µM) | 90 | – | – | < 0.04 | – | LC90 [13]: 12.8 ppm; LC90 [18]: 0.151 ppm
Cc1cc(-c2ccc(F)c(F)c2)sc1-c1nc(-c2c(F)cccc2Cl)nn1C | 60 | – | 90 | – | – | 90 | 88 (≈ 210 µM) | – | – | – | < 50 | 20 | 4.41 (≈ 10.5 µM) | 90 | 40 | 0 | – | 90 | LC90 [13]: 22.3 ppm
Cn1nc(-c2c(F)cccc2Cl)nc1-c1sc(-c2ccc(OC(F)(F)C(F)Cl)cc2)cc1Cl (configuration not stated) | 90 | < 1.6 | 60 | inactive | 72 | 90 | 78 (≈ 145 µM) | inactive | < 1.6 | < 1.6 | 90 | – | – | – | – | – | – | – | –
Cn1nc(-c2c(F)cccc2Cl)nc1-c1sc(-c2ccc(OC(F)(F)F)cc2)cc1Cl | 90 | 62 (≈ 127 µM) | 70 | – | 80 | 90 | 65 (≈ 133 µM) | inactive | 4.02 (≈ 8.23 µM) | < 1.6 | 90 | – | – | 90 | – | – | – | – | LC90 [9]: 69.2 ppm
Cc1c(Br)csc1-c1nc(-c2c(F)cccc2Cl)nn1C | – | – | – | – | – | – | 0.8 (≈ 2.07 µM) | – | – | – | – | – | 0.7 (≈ 1.81 µM) | – | – | – | 0.29 (≈ 0.75 µM) | – | –
Cc1cc(-c2ccc(OC(F)(F)C(F)Cl)cc2)sc1-c1nc(-c2c(F)cccc2Cl)nn1C (configuration not stated) | 90 | < 1.6 | 60 | – | – | 90 | < 3.1 | – | < 1.6 | < 1.79 | 90 | – | < 0.5 | 90 | – | – | < 0.1 | <50 | LC90 [18]: 2.07 ppm
Cn1nc(-c2c(F)cccc2Cl)nc1-c1ccc(-c2ccc(OC(F)(F)F)cc2)s1 | 90 | 122 (≈ 269 µM) | 70 | inactive | 47 | 90 | 9.6 (≈ 21.2 µM) | – | 20.6 (≈ 45.4 µM) | 49.9 (≈ 110 µM) | 90 | – | – | – | – | – | – | <50 | LC90 [9]: 27.7 ppm; LC90 [10]: 59.9 ppm
